Measured values published in ChEMBL document CHEMBL3351360, “Design and Synthesis of Orally Bioavailable Benzimidazole Reverse Amides as Pan RAF Kinase Inhibitors” (ACS Med Chem Lett, 2014).
In brackets after ≈: the same amount, converted by molar mass. Activity calls are given as the source filed them. The rule behind the calls is not given here.

Columns and labels:
[1] = target: Serine/threonine-protein kinase B-raf (Homo sapiens, UniProt P15056, V600E); assay: Inhibition of BRAF V600E mutant (unknown origin)
Sequence of Serine/threonine-protein kinase B-raf (Homo sapiens, UniProt P15056, V600E) (P15056 2-766 V600E limits assumed): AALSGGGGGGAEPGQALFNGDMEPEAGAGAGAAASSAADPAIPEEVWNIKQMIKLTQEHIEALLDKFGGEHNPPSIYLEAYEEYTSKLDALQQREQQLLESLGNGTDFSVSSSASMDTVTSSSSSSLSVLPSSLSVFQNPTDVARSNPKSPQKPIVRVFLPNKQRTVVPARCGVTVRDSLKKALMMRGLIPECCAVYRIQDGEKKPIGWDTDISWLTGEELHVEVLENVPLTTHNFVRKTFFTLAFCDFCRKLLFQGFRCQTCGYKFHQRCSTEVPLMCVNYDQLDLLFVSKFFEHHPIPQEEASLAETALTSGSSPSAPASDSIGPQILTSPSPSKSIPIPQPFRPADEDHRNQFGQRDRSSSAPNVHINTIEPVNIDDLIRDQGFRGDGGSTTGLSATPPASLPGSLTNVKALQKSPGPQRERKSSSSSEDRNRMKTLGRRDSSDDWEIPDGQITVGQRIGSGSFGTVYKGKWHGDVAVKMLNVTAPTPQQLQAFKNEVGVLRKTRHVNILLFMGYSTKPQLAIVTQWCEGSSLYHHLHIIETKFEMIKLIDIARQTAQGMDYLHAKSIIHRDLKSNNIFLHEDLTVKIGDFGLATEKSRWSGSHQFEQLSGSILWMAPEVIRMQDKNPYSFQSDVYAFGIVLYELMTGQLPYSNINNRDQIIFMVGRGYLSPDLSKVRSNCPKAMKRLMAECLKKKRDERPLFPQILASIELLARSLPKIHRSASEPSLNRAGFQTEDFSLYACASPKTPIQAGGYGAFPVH

[2] = target: Serine/threonine-protein kinase B-raf (Homo sapiens, UniProt P15056); assay: Inhibition of BRAF (unknown origin)-mediated ERK phosphorylation by cell-based assay
Sequence of Serine/threonine-protein kinase B-raf (Homo sapiens, UniProt P15056) (P15056 whole entry): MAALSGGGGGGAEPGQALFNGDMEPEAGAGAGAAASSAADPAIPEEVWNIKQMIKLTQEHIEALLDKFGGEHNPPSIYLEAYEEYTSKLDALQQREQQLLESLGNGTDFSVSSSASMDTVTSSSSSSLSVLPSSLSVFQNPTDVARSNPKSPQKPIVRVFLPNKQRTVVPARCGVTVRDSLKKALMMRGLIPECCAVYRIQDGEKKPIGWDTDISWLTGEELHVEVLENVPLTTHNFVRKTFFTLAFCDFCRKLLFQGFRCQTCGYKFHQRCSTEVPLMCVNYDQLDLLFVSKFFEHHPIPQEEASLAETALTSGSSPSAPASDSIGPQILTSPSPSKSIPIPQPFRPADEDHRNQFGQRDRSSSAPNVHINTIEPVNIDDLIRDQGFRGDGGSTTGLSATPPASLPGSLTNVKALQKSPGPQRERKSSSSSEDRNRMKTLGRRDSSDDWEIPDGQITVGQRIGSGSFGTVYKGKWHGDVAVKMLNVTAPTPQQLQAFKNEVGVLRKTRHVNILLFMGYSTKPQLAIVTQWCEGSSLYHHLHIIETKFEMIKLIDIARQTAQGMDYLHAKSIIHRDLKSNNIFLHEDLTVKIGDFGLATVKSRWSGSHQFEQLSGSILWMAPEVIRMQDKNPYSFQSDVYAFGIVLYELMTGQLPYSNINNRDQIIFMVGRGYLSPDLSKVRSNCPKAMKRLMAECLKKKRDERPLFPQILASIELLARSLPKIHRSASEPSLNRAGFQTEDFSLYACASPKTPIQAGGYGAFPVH

[3] = Clearance in rat at 10 mg/kg, po as single dose; format: ADME, organism-based; design: dose 10 mg/kg, route oral; conditions: in vivo
In short: (§1)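 Rats received a single oral dose of 10 mg/kg. Clearance, volume of distribution, half-life and oral bioavailability were derived from the plasma PK profile.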

[4] = Oral bioavailability in rat at 10 mg/kg as single dose; format: ADME, organism-based; conditions: in vivo; in short: as §1
[5] = target: Voltage-gated inwardly rectifying potassium channel KCNH2 (Homo sapiens, UniProt Q12809); assay: Inhibition of human ERG
Sequence of Voltage-gated inwardly rectifying potassium channel KCNH2 (Q12809 whole entry): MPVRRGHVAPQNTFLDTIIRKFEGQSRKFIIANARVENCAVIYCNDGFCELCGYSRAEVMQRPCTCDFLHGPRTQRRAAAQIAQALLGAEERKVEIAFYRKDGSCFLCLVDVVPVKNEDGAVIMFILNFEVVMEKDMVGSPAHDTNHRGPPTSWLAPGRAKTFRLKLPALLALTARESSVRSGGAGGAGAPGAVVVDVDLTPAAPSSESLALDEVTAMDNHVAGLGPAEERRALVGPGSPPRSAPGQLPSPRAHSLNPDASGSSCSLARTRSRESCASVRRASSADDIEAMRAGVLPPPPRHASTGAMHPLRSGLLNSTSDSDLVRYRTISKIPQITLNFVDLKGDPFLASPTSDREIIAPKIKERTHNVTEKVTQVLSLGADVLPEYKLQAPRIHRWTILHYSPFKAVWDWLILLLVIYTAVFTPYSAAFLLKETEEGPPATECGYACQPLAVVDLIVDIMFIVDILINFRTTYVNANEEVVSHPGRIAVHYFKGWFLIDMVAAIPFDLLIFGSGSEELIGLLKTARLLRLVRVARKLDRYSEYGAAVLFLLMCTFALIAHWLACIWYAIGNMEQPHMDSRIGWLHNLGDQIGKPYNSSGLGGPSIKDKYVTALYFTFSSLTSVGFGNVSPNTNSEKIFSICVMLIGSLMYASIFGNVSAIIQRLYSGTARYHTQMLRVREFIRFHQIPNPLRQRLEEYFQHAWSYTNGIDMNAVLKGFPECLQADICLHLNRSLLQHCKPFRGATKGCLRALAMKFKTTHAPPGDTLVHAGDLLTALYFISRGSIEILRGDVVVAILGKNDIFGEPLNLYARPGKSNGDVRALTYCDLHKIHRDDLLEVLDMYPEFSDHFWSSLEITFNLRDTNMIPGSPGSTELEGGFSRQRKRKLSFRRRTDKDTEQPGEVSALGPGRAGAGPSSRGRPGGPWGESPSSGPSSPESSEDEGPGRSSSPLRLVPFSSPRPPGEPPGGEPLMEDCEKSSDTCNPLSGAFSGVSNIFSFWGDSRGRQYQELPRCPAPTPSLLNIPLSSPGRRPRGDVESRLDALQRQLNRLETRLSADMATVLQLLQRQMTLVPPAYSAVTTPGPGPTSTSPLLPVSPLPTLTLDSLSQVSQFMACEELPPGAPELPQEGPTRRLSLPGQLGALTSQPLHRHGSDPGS

[6] = target: Tyrosine-protein kinase Lck (Homo sapiens, UniProt P06239); assay: Inhibition of LCK (unknown origin)
[7] = target: Platelet-derived growth factor receptor (Homo sapiens, UniProt P09619+P16234); assay: Inhibition of PDGFR (unknown origin); format: protein-complex assay
[8] = target: Macrophage colony-stimulating factor 1 receptor (Homo sapiens, UniProt P07333); assay: Inhibition of CSF1R kinase (unknown origin)
[9] = target: Mast/stem cell growth factor receptor Kit (Homo sapiens, UniProt P10721); assay: Inhibition of c-Kit (unknown origin)
Sequence of Mast/stem cell growth factor receptor Kit (P10721 whole entry): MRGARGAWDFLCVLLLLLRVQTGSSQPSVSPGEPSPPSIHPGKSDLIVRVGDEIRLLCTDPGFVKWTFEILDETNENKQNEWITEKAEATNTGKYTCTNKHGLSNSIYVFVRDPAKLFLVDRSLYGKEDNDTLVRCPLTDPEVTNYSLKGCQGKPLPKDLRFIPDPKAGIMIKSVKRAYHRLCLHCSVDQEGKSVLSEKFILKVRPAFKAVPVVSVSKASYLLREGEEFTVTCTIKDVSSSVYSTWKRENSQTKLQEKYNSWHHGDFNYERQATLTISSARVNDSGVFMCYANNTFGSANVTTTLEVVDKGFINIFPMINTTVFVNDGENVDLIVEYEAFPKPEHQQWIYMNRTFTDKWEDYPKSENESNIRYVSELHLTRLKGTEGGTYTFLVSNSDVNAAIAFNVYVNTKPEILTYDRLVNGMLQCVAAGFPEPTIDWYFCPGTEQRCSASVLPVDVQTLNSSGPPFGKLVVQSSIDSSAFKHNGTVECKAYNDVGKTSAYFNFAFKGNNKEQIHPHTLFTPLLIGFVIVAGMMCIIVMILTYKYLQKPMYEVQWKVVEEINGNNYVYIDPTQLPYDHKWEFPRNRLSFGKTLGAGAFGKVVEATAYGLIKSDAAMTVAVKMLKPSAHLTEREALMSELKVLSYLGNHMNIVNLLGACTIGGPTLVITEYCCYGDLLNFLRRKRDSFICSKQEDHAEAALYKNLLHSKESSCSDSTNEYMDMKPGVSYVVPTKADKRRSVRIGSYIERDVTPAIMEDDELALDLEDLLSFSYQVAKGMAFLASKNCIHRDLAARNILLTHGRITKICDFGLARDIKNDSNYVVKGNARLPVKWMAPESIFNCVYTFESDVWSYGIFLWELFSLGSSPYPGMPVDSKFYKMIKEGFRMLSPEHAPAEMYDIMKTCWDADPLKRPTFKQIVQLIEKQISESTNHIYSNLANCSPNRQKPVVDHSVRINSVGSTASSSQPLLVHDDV

HT-29 [10] = assay: Inhibition of ERK phosphorylation in human HT-29 cells harboring B-RAF V600E mutant xenografted in nude mouse at 30 to 100 mg/kg/day for 16 days measured 4 to 24 hrs post final dose by Western blot analysis relative to control; format: functional, organism-based; conditions: TDE = time-dependent effect
In short: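 HT29 (BRAF V600E) subcutaneous xenografts in nude mice were dosed orally once daily in 5 mM citrate vehicle at 30 or 100 mg/kg. Tumors were harvested 4 and 24 h after the final dose. Lysates were analysed by Western blot for pERK and total ERK.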

Mus musculus [11] = assay: Toxicity in human HT-29 cells harboring B-RAF V600E mutant xenografted nude mouse assessed as body weight loss at 10 mg/kg/day for […] relative to control; format: organism-based; conditions: in vivo
In short: (§2)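 Nude mice received subcutaneous HT29 (BRAF V600E) colorectal cells at 3×10^6 cells/mouse, and tumors were established over 10 days. Mice were then randomized into 4 groups and dosed orally once daily with vehicle (5 mM citrate) or compound at 10, 30 or 100 mg/kg for 17 days. Tumor growth is given as ΔT/ΔC, and body weight was monitored.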

Cytochrome P450 3A4 = Cytochrome P450 3A4 (Homo sapiens, UniProt P08684); assay: Inhibition of CYP3A4 (unknown origin); format: ADME
Sequence of Cytochrome P450 3A4 (P08684 whole entry): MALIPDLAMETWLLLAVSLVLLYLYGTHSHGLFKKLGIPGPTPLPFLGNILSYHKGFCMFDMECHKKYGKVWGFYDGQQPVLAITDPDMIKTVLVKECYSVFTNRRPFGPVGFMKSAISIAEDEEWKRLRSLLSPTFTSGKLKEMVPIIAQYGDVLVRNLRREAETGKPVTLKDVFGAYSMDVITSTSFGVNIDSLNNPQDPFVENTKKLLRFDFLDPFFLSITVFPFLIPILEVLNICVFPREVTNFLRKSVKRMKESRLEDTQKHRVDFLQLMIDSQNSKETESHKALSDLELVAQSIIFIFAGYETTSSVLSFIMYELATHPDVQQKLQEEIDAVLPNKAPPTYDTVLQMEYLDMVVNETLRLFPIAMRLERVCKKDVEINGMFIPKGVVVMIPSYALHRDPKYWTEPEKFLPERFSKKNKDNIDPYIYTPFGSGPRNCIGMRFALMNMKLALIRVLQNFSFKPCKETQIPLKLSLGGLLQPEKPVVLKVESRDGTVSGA

Mus musculus [12] = assay: Toxicity in human HT-29 cells harboring B-RAF V600E mutant xenografted nude mouse assessed as body weight loss at 100 mg/kg/day […] relative to control; format: organism-based; conditions: in vivo; in short: as §2
HT-29 [13] = assay: Antitumor activity against human HT-29 cells harboring B-RAF V600E mutant xenografted in nude mouse assessed as tumor growth inhibition at 30 mg/kg/day […] relative to control; format: functional; in short: as §2
Mus musculus [14] = assay: Toxicity in human HT-29 cells harboring B-RAF V600E mutant xenografted nude mouse assessed as body weight loss at 30 mg/kg/day […] relative to control; format: organism-based; conditions: in vivo; in short: as §2
Rattus norvegicus = assay: Volume of distribution in rat at 10 mg/kg, po as single dose; format: ADME, organism-based; design: dose 10 mg/kg, route oral; conditions: in vivo; in short: as §1
[15] = Stability in mouse plasma assessed as compound remaining at 1 uM at 37 degC after 45 mins; format: ADME, cell-free; conditions: read-out: Stability
[16] = Half life in rat at 10 mg/kg, po as single dose; format: ADME, organism-based; design: dose 10 mg/kg, route oral; conditions: in vivo; in short: as §1
HT-29 [17] = assay: Antitumor activity against human HT-29 cells harboring B-RAF V600E mutant xenografted in nude mouse assessed as tumor growth inhibition at 10 mg/kg/day for […] relative to control; format: functional; in short: as §2
[18] = target: Proto-oncogene tyrosine-protein kinase Src (Homo sapiens) (UniProt P12931); assay: Inhibition of SRC (unknown origin)
Sequence of Proto-oncogene tyrosine-protein kinase Src (Homo sapiens) (P12931 2-536 limits assumed): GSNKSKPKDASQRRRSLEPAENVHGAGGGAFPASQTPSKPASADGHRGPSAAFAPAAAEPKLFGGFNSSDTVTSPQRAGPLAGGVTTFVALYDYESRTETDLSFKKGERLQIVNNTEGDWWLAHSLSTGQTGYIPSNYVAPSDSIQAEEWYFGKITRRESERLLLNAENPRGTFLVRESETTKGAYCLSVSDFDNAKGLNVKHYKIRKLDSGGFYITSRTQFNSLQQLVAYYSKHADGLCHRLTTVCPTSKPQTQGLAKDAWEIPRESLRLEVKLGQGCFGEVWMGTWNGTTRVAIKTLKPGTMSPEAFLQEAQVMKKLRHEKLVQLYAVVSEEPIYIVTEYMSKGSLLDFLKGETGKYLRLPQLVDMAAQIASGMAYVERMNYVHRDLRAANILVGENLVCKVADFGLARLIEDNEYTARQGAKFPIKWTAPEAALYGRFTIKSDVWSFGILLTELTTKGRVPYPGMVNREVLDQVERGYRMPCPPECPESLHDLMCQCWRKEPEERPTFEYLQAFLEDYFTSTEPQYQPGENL

[19] = target: Vascular endothelial growth factor receptor (Homo sapiens, UniProt P17948+P35916+P35968); assay: Inhibition of VEGFR (unknown origin); format: protein assay
HT-29 [20] = assay: Antitumor activity against human HT-29 cells harboring B-RAF V600E mutant xenografted in nude mouse assessed as tumor growth inhibition at 100 mg/kg/day […] relative to control; format: functional; in short: as §2
[21] = Solubility of the compound at pH 7; format: physicochemical; conditions: buffer

| SMILES | IC50 [1] | EC50 [2] | also measured |
| --- | --- | --- | --- |
| Cn1c(Nc2cccc(C(C)(C)C)c2)nc2cc(Oc3ccnc(NC(=O)C4CCNCC4)c3)ccc21 | 7 nM | 100 nM | – |
| CC(C)N1CCC(C(=O)Nc2cc(Oc3ccc4c(c3)nc(Nc3cc(C(F)(F)F)ccc3F)n4C)ccn2)CC1 | 2 nM | 100 nM | CL/F [3]: 49 mL/min/kg; bioavailability [4]: 54% |
| CC(=O)Nc1cc(Oc2ccc3c(c2)nc(Nc2cccc(C(C)C)c2)n3C)ccn1 | < 0.4 nM | 50 nM | – |
| CCN1CCN(CC(=O)Nc2cc(Oc3ccc4c(c3)nc(Nc3cc(C(F)(F)F)ccc3F)n4C)ccn2)CC1 | 6 nM | 100 nM | INH [5]: 2.3 µM; IC50 [6]: 240 nM; IC50 [7]: < 10 nM; IC50 [8]: < 10 nM; IC50 [9]: < 10 nM; inhibition (HT-29 [10]): tde; CL/F [3]: 32 mL/min/kg; bioavailability [4]: 40%; Activity (Mus musculus [11]): Non-toxic; INH (Cytochrome P450 3A4): > 25 µM; Activity (Mus musculus [12]): 13%; T/C (HT-29 [13]): 72%; Activity (Mus musculus [14]): Non-toxic; Vd (Rattus norvegicus): 12737 mL/kg; remaining at 0.75 h, 1 µM [15]: 1%; half-life [16]: 340 min; T/C (HT-29 [17]): 52%; inhibition [18]: inactive; IC50 [19]: < 10 nM; T/C (HT-29 [20]): 75% |
| CC(=O)Nc1cc(Oc2ccc3c(c2)nc(Nc2cccc(C(F)(F)F)c2)n3C)ccn1 | 3 nM | 400 nM | – |
| CCc1ccc(Nc2nc3cc(Oc4ccnc(NC(C)=O)c4)ccc3n2C)cc1 | 1 nM | 80 nM | – |
| CC(=O)Nc1cc(Oc2ccc3c(c2)nc(Nc2cccc(C(C)(C)C)c2)n3C)ccn1 | 3 nM | 40 nM | – |
| CC(=O)Nc1cc(Oc2ccc3c(c2)nc(Nc2ccc(OC(F)(F)F)cc2)n3C)ccn1 | 1 nM | 100 nM | – |
| CC(=O)Nc1cc(Oc2ccc3c(c2)nc(Nc2ccc(C(F)(F)F)cc2)n3C)ccn1 | 4 nM | 50 nM | remaining at 0.75 h, 1 µM [15]: 100% |
| CN1CCC(C(=O)Nc2cc(Oc3ccc4c(c3)nc(Nc3cccc(C(C)(C)C)c3)n4C)ccn2)CC1 | 10 nM | 100 nM | – |
| CC(C)N1CCC(C(=O)Nc2cc(Oc3ccc4c(c3)nc(Nc3cccc(C(C)(C)C)c3)n4C)ccn2)CC1 | 20 nM | 100 nM | solubility [21]: 581 µg/mL (≈ 1070 µM); CL/F [3]: 90 mL/min/kg; bioavailability [4]: 15%; INH (Cytochrome P450 3A4): 3 µM; Vd (Rattus norvegicus): 17784 mL/kg; half-life [16]: 251 min |
| CC(=O)Nc1cc(Oc2ccc3c(c2)nc(Nc2cc(C(F)(F)F)ccc2F)n3C)ccn1 | 1 nM | 90 nM | – |
| CCc1cccc(Nc2nc3cc(Oc4ccnc(NC(C)=O)c4)ccc3n2C)c1 | < 0.4 nM | 100 nM | – |
| CC(=O)Nc1cc(Oc2ccc3c(c2)nc(Nc2cccc(OC(F)(F)F)c2)n3C)ccn1 | 0.4 nM | 100 nM | – |
| CC(=O)Nc1cc(Oc2ccc3c(c2)nc(Nc2ccc(C(C)C)cc2)n3C)ccn1 | 4 nM | 90 nM | – |
| CC(C)N1CCN(CC(=O)Nc2cc(Oc3ccc4c(c3)nc(Nc3cc(C(F)(F)F)ccc3F)n4C)ccn2)CC1 | 6 nM | 100 nM | INH (Cytochrome P450 3A4): 14 µM |
| CC(=O)Nc1cc(Oc2ccc3c(c2)nc(Nc2ccc(C(C)(C)C)cc2)n3C)ccn1 | 9 nM | 50 nM | – |
